The results in this text go back to ChEMBL document CHEMBL2331506, “Design, synthesis, antiviral and cytostatic evaluation of novel isoxazolidine nucleotide analogues with a carbamoyl linker” (Bioorg Med Chem, 2013).

Data set [1] relates to Human immunodeficiency virus 1. In words: Antiviral activity against Human immunodeficiency virus 1 3B infected in human CEM cells assessed as reduction of virus-induced giant cell formation at 250 uM after 4 to 5 days. Format: functional, organism-based. The following applies: CCRF-CEM. The procedure, abridged:
(§1)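 CEM cells at 3 × 10^5 cells/mL were infected with HIV at 100 CCID50 per mL in the presence of compound dilutions. They were held 4–5 days at 37 °C in humidified CO2. Syncytium (giant cell) formation was scored microscopically, and EC50 was taken as the concentration inhibiting giant cell formation by 50%.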

In a further data set the test system is Influenza B virus. In words: Antiviral activity against Influenza B virus infected in dog MDCK cells assessed as reduction of virus-induced cytopathogenicity at 250 uM. The data set is classed as functional, organism-based. The procedure, abridged:
(§2)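 Confluent cell monolayers were infected with 100 CCID50 of virus while exposed to varying compound concentrations. Cytopathicity was scored once it was complete in untreated infected controls. EC50 was taken as the concentration that reduced virus-induced cytopathogenicity by 50%.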
Background: Damage to the host cells serves as the signal in cytopathic effect assays.

The subject of data set [2] is Influenza A virus. Put plainly: Antiviral activity against Influenza A virus H1N1 infected in dog MDCK cells assessed as reduction of virus-induced cytopathogenicity at 250 uM. The data set is classed as functional, organism-based. Put shortly:
as §2

Data set [3] concerns Human alphaherpesvirus 1. In words: Antiviral activity against Herpes simplex virus 1 KOS infected in human HEL cells assessed as reduction of virus-induced cytopathogenicity at 250 uM. The data set is classed as functional, organism-based. The procedure, abridged: (§3)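 Confluent monolayers (HEL fibroblasts, Vero, or HeLa cells as listed) were infected with 100 CCID50 of virus in the presence of varying compound concentrations. Virus-induced cytopathicity or plaque formation was scored once cytopathicity was complete in untreated infected controls. EC50 was taken as the concentration reducing cytopathogenicity or plaque formation by 50%.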

Data set [4] has as its system Mammalian orthoreovirus 1. Put plainly: Antiviral activity against Reovirus 1 infected in african green monkey Vero cells assessed as reduction of virus-induced cytopathogenicity at 250 uM. Format: functional, organism-based. Put shortly:
as §3

A further data set relates to Sindbis virus. In words: Antiviral activity against Sindbis virus infected in african green monkey Vero cells assessed as reduction of virus-induced cytopathogenicity at 250 uM. The data set is classed as functional, organism-based. The procedure, abridged:
as §3

In the next data set the test system is Feline coronavirus. In words: Antiviral activity against Feline coronavirus infected in cat CRFK cells assessed as reduction of virus-induced cytopathogenicity at 250 uM. The data set is classed as functional, organism-based.
Data set [5] deals with Respiratory syncytial virus. Put plainly: Antiviral activity against Respiratory syncytial virus long infected in human HeLa cells assessed as reduction of virus-induced cytopathogenicity at 250 uM. Format: functional, organism-based. Put shortly:
as §3

The next data set relates to HeLa. In words: Cytotoxicity against human HeLa cells assessed as alteration of cell morphology up to 100 uM by microscopic analysis. Format: cell-based. The procedure, abridged: (§4)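 Uninfected host-cell cultures were exposed to compound and examined by microscopy. Cytotoxicity was expressed as the minimum cytotoxic concentration (MCC) causing a microscopically detectable alteration of normal cell morphology.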

For a further data set, the system named is Vero. Put plainly: Cytotoxicity against african green monkey Vero cells assessed as alteration of cell morphology up to 100 uM by microscopic analysis. Format: cell-based. As to conditions: chlorocebus sabaeus. Put shortly:
as §4

For a further data set, the system named is Human respirovirus 3. In words: Antiviral activity against Parainfluenza virus 3 infected in african green monkey Vero cells assessed as reduction of virus-induced cytopathogenicity at 250 uM. Format: functional, organism-based. Put shortly: as §3
Another data set deals with MDCK. Put plainly: Cytotoxicity against dog MDCK cells assessed as alteration of cell morphology up to 100 uM by microscopic analysis. The data set is classed as cell-based, Canis lupus familiaris. The procedure, abridged:
as §4

Data set [6] concerns Human immunodeficiency virus 2. Put plainly: Antiviral activity against Human immunodeficiency virus 2 ROD infected in human CEM cells assessed as reduction of virus-induced giant cell formation at 250 uM after 4 to 5 days. The data set is classed as functional, organism-based. The following applies: CCRF-CEM. The procedure, abridged:
as §1

Data set [7] has as its system Human alphaherpesvirus 1. Put plainly: Antiviral activity against thymidine kinase-deficient, ACV-resistant Herpes simplex virus 1 KOS infected in human HEL cells assessed as reduction of virus-induced cytopathogenicity at 250 uM. The data set is classed as functional, organism-based. The procedure, abridged: as §2
The next data set deals with HEL. Put plainly: Cytotoxicity against human HEL cells assessed as alteration of cell morphology up to 100 uM by microscopic analysis. The data set is classed as cell-based. The procedure, abridged: as §4
The subject of data set [8] is Vesicular stomatitis virus. Put plainly: Antiviral activity against Vesicular stomatitis virus infected in human HeLa cells assessed as reduction of virus-induced cytopathogenicity at 250 uM. The data set is classed as functional, organism-based. The procedure, abridged:
as §2

In a further data set the test system is Human alphaherpesvirus 2. Put plainly: Antiviral activity against Herpes simplex virus 2 G infected in human HEL cells assessed as reduction of virus-induced cytopathogenicity at 250 uM. The data set is classed as functional, organism-based. As to conditions: strain G. Put shortly: as §3
The subject of another data set is Coxsackievirus B4. In words: Antiviral activity against Coxsackievirus B4 infected in african green monkey Vero cells assessed as reduction of virus-induced cytopathogenicity at 250 uM. The data set is classed as functional, organism-based. The procedure, abridged:
as §3

The subject of data set [9] is Influenza A virus. Put plainly: Antiviral activity against Influenza A virus H3N2 infected in dog MDCK cells assessed as reduction of virus-induced cytopathogenicity at 250 uM. The data set is classed as functional, organism-based. The procedure, abridged: as §2
The nature of data set [10]: Cytotoxicity against cat CRFK cells assessed as alteration of cell morphology up to 100 uM by microscopic analysis. Format: cell-based, Felis catus. The procedure, abridged:
as §4

Another data set relates to Felid alphaherpesvirus 1. In words: Antiviral activity against Feline herpes virus infected in cat CRFK cells assessed as reduction of virus-induced cytopathogenicity at 250 uM. Format: functional, organism-based.
Data set [11] relates to Vesicular stomatitis virus. Put plainly: Antiviral activity against Vesicular stomatitis virus infected in human HEL cells assessed as reduction of virus-induced cytopathogenicity at 250 uM. The data set is classed as functional, organism-based. The procedure, abridged: as §2
The test system of the next data set is Punta Toro virus. In words: Antiviral activity against Punta Toro virus infected in african green monkey Vero cells assessed as reduction of virus-induced cytopathogenicity at 250 uM. Format: functional, organism-based. The procedure, abridged:
as §3

The structures appear in SMILES notation. Active and inactive are the calls of the source. No rule for the calls is given here.

`CCOP(=O)(OCC)[C@@H]1C[C@H](C(=O)Nc2cccc(Br)c2)ON1C` (mixture of isomers): the inhibition entry (in [1]; with Influenza B virus; in the data set with Influenza A virus [2]; in the data set with Human alphaherpesvirus 1 [3]; in [4]; in the data set with Sindbis virus) was “inactive” in each case. For the same molecule, the inhibition result (in the data set on Feline coronavirus; in [5]; with Human respirovirus 3; in data set [6]; with Human alphaherpesvirus 1 [7]; in [8]) was “inactive” each time. Further, the inhibition entry (with Human alphaherpesvirus 2; with Coxsackievirus B4; with Influenza A virus [9]; with Felid alphaherpesvirus 1; in [11]; in the data set on Punta Toro virus) was “inactive” each time. Moreover, the Activity entry (in the data set with HeLa; in the data set with Vero; in the data set with MDCK; in the data set on HEL; in data set [10]) was “Non-toxic” throughout.

Regarding `CCOP(=O)(OCC)[C@H]1C[C@H](C(=O)Nc2ccc(F)cc2F)ON1C` (mixture of isomers), the inhibition entry (in data set [1]; in the data set on Influenza B virus; in the data set on Influenza A virus [2]; in the data set on Human alphaherpesvirus 1 [3]; in [4]; with Sindbis virus) was “inactive” each time. For the same molecule, the inhibition entry (in the data set with Feline coronavirus; in data set [5]; with Human respirovirus 3; in data set [6]; with Human alphaherpesvirus 1 [7]; in data set [8]) was “inactive” in each case. Further, the inhibition result (in the data set on Human alphaherpesvirus 2; in the data set with Coxsackievirus B4; in the data set with Influenza A virus [9]; in the data set with Felid alphaherpesvirus 1; in data set [11]; with Punta Toro virus) was “inactive” in each case. The Activity result (with HeLa; in the data set on Vero; in the data set with MDCK; in the data set on HEL; in data set [10]) was “Non-toxic” each time.

On to `CCOP(=O)(OCC)[C@@H]1C[C@H](C(=O)Nc2cc(OC)c(OC)c(OC)c2)ON1C` (racemic), for which the inhibition entry (in [1]; with Influenza B virus; in the data set with Influenza A virus [2]; in the data set with Human alphaherpesvirus 1 [3]; in [4]; in the data set with Sindbis virus) was “inactive” throughout. Moreover, the inhibition entry (in the data set on Feline coronavirus; in [5]; in the data set on Human respirovirus 3; in data set [6]; with Human alphaherpesvirus 1 [7]; in data set [8]) was “inactive” throughout. Further, the inhibition entry (in the data set with Human alphaherpesvirus 2; in the data set with Coxsackievirus B4; with Influenza A virus [9]; with Felid alphaherpesvirus 1; in data set [11]; in the data set on Punta Toro virus) was “inactive” each time. In addition, the Activity entry (with HeLa; in the data set with Vero; in the data set on MDCK; in the data set with HEL; in data set [10]) was “Non-toxic” each time.

On to `CCOP(=O)(OCC)[C@H]1C[C@H](C(=O)Nc2ccc(F)cc2)ON1C` (racemic), for which the inhibition result (in [1]; in the data set on Influenza B virus; with Influenza A virus [2]; in the data set on Human alphaherpesvirus 1 [3]; in [4]; in the data set on Sindbis virus) was “inactive” throughout. The inhibition entry (with Feline coronavirus; in data set [5]; with Human respirovirus 3; in data set [6]; in the data set with Human alphaherpesvirus 1 [7]; in data set [8]) was “inactive” each time. The inhibition entry (with Human alphaherpesvirus 2; in the data set with Coxsackievirus B4; in the data set with Influenza A virus [9]; with Felid alphaherpesvirus 1; in data set [11]; in the data set on Punta Toro virus) was “inactive” each time. The Activity result (in the data set with HeLa; in the data set on Vero; in the data set with MDCK; with HEL; in [10]) was “Non-toxic” each time.

On to `CCOP(=O)(OCC)[C@@H]1C[C@H](C(=O)Nc2ccccc2Br)ON1C` (mixture of isomers), for which the inhibition result (in data set [1]; in the data set on Influenza B virus; in the data set on Influenza A virus [2]; in the data set on Human alphaherpesvirus 1 [3]; in data set [4]; with Sindbis virus) was “inactive” in each case. For the same molecule, the inhibition result (with Feline coronavirus; in [5]; with Human respirovirus 3; in data set [6]; in the data set on Human alphaherpesvirus 1 [7]; in [8]) was “inactive” throughout. The inhibition result (in the data set with Human alphaherpesvirus 2; with Coxsackievirus B4; in the data set with Influenza A virus [9]; in the data set on Felid alphaherpesvirus 1; in [11]; in the data set with Punta Toro virus) was “inactive” throughout. Moreover, the Activity entry (with HeLa; in the data set with Vero; in the data set with MDCK; in the data set on HEL; in data set [10]) was “Non-toxic” in each case.

For the molecule `CCOP(=O)(OCC)[C@@H]1C[C@H](C(=O)Nc2ccc(C)cc2)ON1C` (mixture of isomers), the inhibition entry (in data set [1]; in the data set with Influenza B virus; in the data set with Influenza A virus [2]; in the data set with Human alphaherpesvirus 1 [3]; in [4]; with Sindbis virus) was “inactive” each time. The inhibition result (with Feline coronavirus; in [5]; in the data set with Human respirovirus 3; in data set [6]; in the data set with Human alphaherpesvirus 1 [7]; in data set [8]) was “inactive” throughout. Further, the inhibition entry (with Human alphaherpesvirus 2; in the data set with Coxsackievirus B4; in the data set with Influenza A virus [9]; with Felid alphaherpesvirus 1; in [11]; in the data set on Punta Toro virus) was “inactive” each time. For the same molecule, the Activity result (with HeLa; in the data set on Vero; with MDCK; in the data set with HEL; in [10]) was “Non-toxic” in each case.
